# Screens deposited in PubChem by several laboratories.
# A selection: hits, their analogues and other compounds. The true share with any hit is near 4%.
# ABHD5 PLIN5 PPI: inhibitors of human ABHD5-perilipin-5 interaction | inhibition, % at 4 µM | Split G. princeps luciferase complementation, luminescence, 4 h | 360,000 tested, 0.78% active;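 active means inhibition above the mean inhibition across every tested compound plus 3 SD, cut at about 22% in these data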;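 further: 0% = DMSO only wells and the 100% control is not disclosed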
# Target sequence (Q00G26 whole entry, looked up): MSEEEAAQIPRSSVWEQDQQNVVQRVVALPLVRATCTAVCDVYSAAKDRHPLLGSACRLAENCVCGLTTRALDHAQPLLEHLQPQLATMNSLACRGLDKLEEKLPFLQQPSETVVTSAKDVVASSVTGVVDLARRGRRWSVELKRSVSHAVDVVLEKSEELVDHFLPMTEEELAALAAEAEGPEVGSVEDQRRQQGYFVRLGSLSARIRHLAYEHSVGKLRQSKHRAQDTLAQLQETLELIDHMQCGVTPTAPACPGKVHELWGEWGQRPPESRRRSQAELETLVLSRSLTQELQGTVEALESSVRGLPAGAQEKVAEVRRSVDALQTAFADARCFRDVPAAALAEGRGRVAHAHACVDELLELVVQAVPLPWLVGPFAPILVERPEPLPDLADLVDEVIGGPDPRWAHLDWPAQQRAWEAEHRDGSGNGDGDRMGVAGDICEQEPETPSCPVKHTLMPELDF
# Target sequence (Q8WTS1 whole entry, looked up): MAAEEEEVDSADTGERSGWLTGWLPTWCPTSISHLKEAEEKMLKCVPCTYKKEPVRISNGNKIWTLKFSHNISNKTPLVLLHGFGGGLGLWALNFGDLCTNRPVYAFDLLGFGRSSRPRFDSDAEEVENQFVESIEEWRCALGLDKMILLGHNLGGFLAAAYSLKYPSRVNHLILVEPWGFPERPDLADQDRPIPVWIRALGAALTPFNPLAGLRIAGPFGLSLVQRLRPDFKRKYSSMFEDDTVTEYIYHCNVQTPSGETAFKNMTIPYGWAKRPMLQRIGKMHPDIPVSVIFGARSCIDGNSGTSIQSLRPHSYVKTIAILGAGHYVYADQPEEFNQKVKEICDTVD
# UPR XBP1 act: adaptive UPR (XBP1) activation; 330,000 tested, 0.33% active; activation, % at 20 µM; AID 463104; CHO-XBP1 luciferase reporter, IRE1-XBP1 UPR activation, luminescence; percent of tunicamycin response, DMSO as zero;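 active means versus positive control, 20 µM dose yields 30% or more activation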;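 further: 100% = tunicamycin at 10 µg/mL and 0% = DMSO only wells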
#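 Assay system: IRE1-XBP1 luciferase reporter CHO line. Input: 1000 cells/well. Buffer or medium: F12 with 10% serum. Doses: 20 µM, 1% DMSO. Times: overnight seeding at 37 °C, 6 h compound treatment at 37 °C. Technique: Steady-Glo luciferase glow luminescence, 10 min after reagent addition.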
# UPR CHOP act: apoptotic UPR (CHOP) activation; CHO-CHOP luciferase reporter, luminescence; percent of tunicamycin response over DMSO baseline; activation, % at 10 µM; 330,000 tested, 0.34% active; AID 449763;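 active means at 10 µM dose, activation of 40% or more, normalized to positive control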;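 further: 100% = tunicamycin at 10 µg/mL and 0% = DMSO alone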
#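 Test system: CHO-CHOP cells, stable luciferase reporter of PERK-eIF2a-CHOP signalling | Quantity: 500 CHO-CHOP cells per well | Buffer or medium: F12 plus 10% serum | Compound dosing: 10 µM single point, 0.5% DMSO | Schedule: 6 h compound treatment, 37 °C | Signal: Luciferase luminescence | Control set: Tunicamycin high control, DMSO low control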
# Granule exo inh: blocks lytic granule exocytosis. inhibition, % at 10 µM. 360,000 tested, 0.66% active. AID 651702. TALL-104 LAMP-1 surface exposure, flow cytometry; cells stimulated with thapsigargin and PMA;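 active means inhibition above about 55%, limit read from the data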
# Mdm2 MdmX PPI: human Mdm2/MdmX binding inhibition. SaOS-2 split-luciferase Mdm2/MdmX complementation, luminescence. O15151+Q00987. inhibition, % at 8 µM. 330,000 tested, 3% active. AID 485346;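 active means inhibition of at least 50% at 8 µM in the primary screen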
# ABHD5-PLIN5 conf: confirmation of human ABHD5-PLIN5 interaction inhibitors; shares compounds with ABHD5 PLIN5 PPI; biochemical ABHD5-PLIN5 interaction, luminescence; inhibition, % at 4 µM; 2,200 tested, 67% active; AID 651612; in the data active means inhibition above about 23%;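 further: 0% = DMSO vehicle wells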
# HNF4 split-luc: active in HNF4 split-luciferase counter-screen for ABHD5-PLIN5 inhibitors. inhibition, % at 4 µM. 2,200 tested, 77% active. HNF4 dimerization, luminescence, biochemical. AID 651674. shares compounds with ABHD5 PLIN5 PPI;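 active means mean inhibition across replicate wells exceeding the computed hit threshold, cut at about 13% in these data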;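 further: light from luciferase halves that rejoin when HNF4 fusion proteins dimerize; 0% = DMSO only wells and the 100% control is not given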
# * hit, by the source's call; . = not tested or not shown.
SMILES,ABHD5 PLIN5 PPI,UPR XBP1 act,UPR CHOP act,Granule exo inh,Mdm2 MdmX PPI,ABHD5-PLIN5 conf,HNF4 split-luc
COc1ccc(-c2cc(C(F)(F)F)nc(N)n2)cc1,2,4,4,-3,-2,.,.
Cc1cc(O)c(-c2cc(C(=O)Nc3ccc(S(=O)(=O)N4CCOCC4)cc3)[nH]n2)cc1C,-7,3,4,5,23,.,.
CCOc1ccccc1NC(=O)Cn1c(=O)c2ccccc2n(CC)c1=O,5,-2,0,2,-7,.,.
COc1ccc(NC(=O)C2(C)CCN2C(=O)Cc2ccccc2)cc1OC (configuration not stated),2,.,.,1,.,.,.
CC(C)C(C)NC(=O)CSc1nc2scc(-c3ccco3)c2c(=O)n1-c1ccccc1 (configuration not stated),38*,0,0,1,8,8,15*
O=C(NC1CCCCC1)C(c1ccnc2ccccc12)n1c(=O)c(-c2ccco2)nc2ccccc21 (configuration not stated),55*,.,.,-4,.,50*,8
N#CC1=C(N)NC(=S)C(C(N)=O)C1c1ccccc1F (configuration not stated),38*,-2,1,-8,13,-11,84*
O=C(O)COCC(=O)N1CCc2c([nH]c3ccccc23)C1C(F)(F)F (configuration not stated),4,0,0,-5,8,.,.
COc1cccc(NC(=O)CN2C(=O)NC3(CCCc4ccccc43)C2=O)c1 (configuration not stated),92*,1,0,0,11,4,2
COc1ccc(NC(=O)c2cc3c(Cl)nc4ccccc4c3s2)cc1OC,3,9,4,-1,-3,.,.
CN(C)CCCN(C(=O)c1sc2ccccc2c1Cl)c1nc2ccc(F)cc2s1,25*,5,7,-2,-16,19,4
Cc1ccc2c(c1C)-c1c(ccc(C)c1C)C(=O)C2=O,52*,.,.,106*,.,43*,69*
O=C(Nc1ccc2oc(=O)ccc2c1)c1cc2ccccc2o1,3,0,3,0,-112,.,.
C[C@@H]1CN([C@@H](C)CO)C(=O)CCCn2nncc2CO[C@H]1CN(C)Cc1ccncc1,-6,.,.,3,.,.,.
COCCNC(=O)c1cc2cc3ccc(OC)cc3nc2o1,5,2,3,-2,-4,.,.
O=C(/C=C/c1ccc(Br)cc1)c1ccco1,79*,4,3,13,19,99*,99*
COc1cc(C2CC(=O)Oc3c2c(=O)n(C)c2ccccc32)ccc1O (configuration not stated),3,-4,-1,-2,-16,.,.
CC(=O)c1ccc(N2CCN(S(=O)(=O)c3ccc4c(c3)C(Cl)(Cl)C(=O)N4)CC2)cc1,31*,.,.,-11,.,56*,51*
COc1ccc(C=C(C(C)=O)C(=O)c2ccccc2)cc1,40*,.,.,0,.,52*,43*
CC(=O)c1ccc(-n2c(CCC(=O)O)ccc2-c2cccs2)cc1,32*,-3,0,-3,8,5,49*
COc1ccc(-n2c(N)c(C(=O)NCc3ccco3)c3nc4ccccc4nc32)c(OC)c1,29*,-5,5,5,34,51*,67*
COC(=O)c1ccc(C(C(=O)NCc2ccccc2)N(Cc2cccs2)C(=O)c2cnccn2)cc1 (configuration not stated),5,-1,0,2,14,.,.
Cc1ccc(CNC(=O)c2cccc3c2C(=O)c2ccc(N4CCOCC4)cc2S3(=O)=O)cc1,5,0,1,5,25,.,.
CCCSc1nc2c(cnn2-c2ccccc2)c(=O)[nH]1,-2,2,-1,0,0,.,.
Cc1ccc(C(=O)Nc2nc3ccccc3c(=O)s2)cc1,29*,-5,0,18,-89,6,-10
SMILES,ABHD5 PLIN5 PPI,UPR XBP1 act,UPR CHOP act,Granule exo inh,Mdm2 MdmX PPI,ABHD5-PLIN5 conf,HNF4 split-luc
O=S(=O)(N=C1C=CC(=NS(=O)(=O)c2ccccc2)c2ccccc21)c1ccccc1,33*,.,.,24,.,63*,42*
CCN1CCN(C(=O)c2ccc(-c3nc4ccccc4s3)s2)CC1,-1,0,4,-2,-138,.,.
O=C(/C=C/c1ccccn1)c1cc(Cl)cc(Cl)c1O,23*,-1,4,-4,-15,45*,31*
CC(C)c1ccc(N2C=Nc3ccc(C(C)C)cc3C2)cc1,36*,3,3,31,41,24*,10
CC1(C)CC(=O)C(C(C2=C(O)CC(C)(C)CC2=O)c2cccs2)C(=O)C1 (configuration not stated),41*,1,5,-2,0,64*,69*
O=C(Nc1ccc(Oc2ccccc2)nc1)C1CCN(Cc2ccco2)CC1,13,-2,0,2,-10,.,.
CC1Sc2ccc(S(=O)(=O)N3CCC(C(=O)NCc4ccc(Cl)cc4)CC3)cc2NC1=O (configuration not stated),27*,-10,1,-1,43,43*,.
O=C(Nc1ccc([N+](=O)[O-])cc1)c1cncc(Br)c1,0,3,2,2,25,.,.
CCS(=O)(=O)c1ccc(O)c(N2C(=O)C3C4C=CC(C4)C3C2=O)c1 (configuration not stated),13,-4,-1,2,-15,.,.
Cc1cccc(-c2nc(=S)c3c(n2Cc2ccco2)CCCC3)c1,28*,-1,0,0,17,7,11
CCc1ccc(-c2ccc3nnc(SCC(=O)NCC4CCCO4)n3n2)cc1 (configuration not stated),9,10,3,0,22,.,.
CSC(=Nc1ccccc1)N=C(SCc1ccccc1)N(C)C,81*,.,.,39,.,96*,57*
COc1cc(CNCc2ccccn2)ccc1OCc1ccc(Cl)cc1Cl,25*,-2,-3,18,36,7,7
Cc1oc(-c2ccccc2F)nc1CS(=O)(=O)CC(=O)NCc1ccco1,3,-2,1,-1,25,.,.
CCOC(=O)c1cnc(SCC(=O)Nc2ccc(N3CCOCC3)c(Cl)c2)nc1N,6,1,0,-3,13,.,.
Cc1ccc2c(CC(=O)N3CCN(S(=O)(=O)c4ccc5c(c4)OCCO5)CC3)coc2c1,27*,1,-2,-1,-8,57*,.
NS(=O)(=O)c1ccc(N2CCCCCC2)c([N+](=O)[O-])c1,74*,-1,0,2,13,2,13*
